According to ChEMBL document CHEMBL1649302, “New small-molecule inhibitor class targeting human immunodeficiency virus type 1 virion maturation” (Antimicrob Agents Chemother, 2009):

Tests used:
[1] = tested on: Human immunodeficiency virus 1; assay: Antiviral activity against HIV1 harboring capsid I201V mutant protein infected in human HeLa cells assessed as decrease in viral infection after 72 hrs by beta-galactosidase reporter gene assay; type: functional, organism-based; details: Human immunodeficiency virus 1, HeLa
[2] = tested on: Human immunodeficiency virus 1; assay: Antiviral activity against HIV1 harboring spacer peptide A1V mutant protein infected in human HeLa cells assessed as decrease in viral infection after […] by beta-galactosidase reporter gene assay; type: functional, organism-based; details: Human immunodeficiency virus 1, HeLa
In short: (§1)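 MT-2 cells were infected for 2 h with wild-type NL4-3 or recombinant NL4-3 carrying CA I201V or SP1 A1V. They were then cocultured with HeLa CD4 LTR/beta-Gal indicator cells in serially diluted compound. Beta-gal reporter was read after 4 days. EC50s are means ± SD of 3–6 experiments. Fold change is mutant EC50 divided by wild-type EC50.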

[3] = tested on: Human immunodeficiency virus 1; assay: Antiviral activity against HIV1 NL4-3 infected in HEK293 cells assessed as decrease in virus production at 2 times EC90 after 72 hrs by beta-galactosidase reporter gene assay; type: functional
[4] = tested on: Human immunodeficiency virus 1; assay: Selectivity ratio of EC50 for HIV1 harboring capsid I201V mutant protein infected in human HeLa cells to EC50 for wild type HIV1 infected in human HeLa cells; type: functional; in short: as §1
[5] = tested on: Human immunodeficiency virus 1; assay: Selectivity ratio of EC50 for HIV1 harboring spacer peptide A1V mutant protein infected in human HeLa cells to EC50 for wild type HIV1 infected in human HeLa cells; type: functional; in short: as §1
[6] = tested on: Human immunodeficiency virus 1; assay: Antiviral activity against wild type HIV1 infected in human HeLa cells assessed as decrease in viral infection after 72 hrs by beta-galactosidase reporter gene assay; type: functional, organism-based; details: Human immunodeficiency virus 1, HeLa
In short: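 HeLa CD4 LTR/β-Gal cells (1 × 10⁴/well, DMEM + 10% FBS) were pretreated with half-log compound dilutions. They were then infected at MOI 0.03 with single-cycle NL4-3 ΔEnv reporter virus pseudotyped with envelope from HEK 293 cotransfection. EC50 was the concentration halving β-galactosidase activity versus infected untreated cells. Values are mean ± SD or representative of three experiments.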

[7] = tested on: Human immunodeficiency virus 1; assay: Antiviral activity against HIV1 NL4-3 infected in human HeLa cells assessed as decrease in single-cycle viral infection after 72 hrs by beta-galactosidase reporter gene assay; type: functional, organism-based; details: Human immunodeficiency virus 1, NL4-3, HeLa
In short: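 HeLa CD4 LTR/beta-Gal cells (1 × 10⁴/well, DMEM + 10% FBS) were pre-dosed with half-log compound dilutions. They were infected at MOI 0.03 with single-cycle NL4-3 reporter virus made by cotransfecting HEK 293 cells with pNL4-3deltaEnv and an NL4-3 envelope vector. EC50 is from beta-gal reporter activity relative to infected untreated cells, across three experiments.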

## O=C1Nc2ccc(Cl)cc2[C@@](C#CC2CC2)(C(F)(F)F)O1 [EFAVIRENZ]
[1]
  EC50: 0.6 nM
[2]
  EC50: 1 nM
[3]
  inhibition (INH): 24%

## C=C(C)[C@@H]1CC[C@]2(C(=O)O)CC[C@]3(C)[C@H](CC[C@@H]4[C@@]5(C)CC[C@H](OC(=O)CC(C)(C)C(=O)O)C(C)(C)[C@@H]5CC[C@]43C)[C@@H]12 [BEVIRIMAT]
[1]
  EC50: 290 nM
[4]
  Ratio EC50: 32
[5]
  Ratio EC50: >111
[2]
  EC50: > 1000 nM
[6]
  EC50: 9 nM

## Cc1c(O)cccc1C(=O)N[C@@H](CSc1ccccc1)[C@H](O)CN1C[C@H]2CCCC[C@H]2C[C@H]1C(=O)NC(C)(C)C [NELFINAVIR]
[1]
  EC50: 13 nM
[7]
  EC50: > 1000 nM
[4]
  Ratio EC50: 1
[5]
  Ratio EC50: 2
[2]
  EC50: 38 nM
[6]
  EC50: 16 nM
[3]
  inhibition (INH): 76%
